The results in this text go back to ChEMBL document CHEMBL4265955, “Synthesis and antiproliferative activity of podocarpane and totarane derivatives” (Eur J Med Chem, 2018).

The test system of series [1] is MCF7. The series can be described thus: Antiproliferative activity against human MCF7 cells after 3 days by sulforhodamine B assay. In kind it is functional, cell-based. The conditions noted are these: MCF7, 72 h. Put shortly: (§1)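 Cells grown in DMEM with 10% heat-inactivated FBS, penicillin-streptomycin and 2 mM L-glutamine at 37°C, 5% CO2. Seeded at 5 x 10^3 cells/cm², exposed 24 h later to increasing compound concentrations for 3 days. Fixed with cold 10% TCA, stained with 0.4% SRB, dye solubilized in 10 mM Tris pH 10.5, OD read at 492 nm. IC50 taken by linear interpolation of semilog dose-response curve; seven biological replicates, mean ± SEM.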

The subject of series [2] is T84. As to the kind of experiment: Antiproliferative activity against human T84 cells after 3 days by sulforhodamine B assay. It is filed as functional, cell-based. The conditions noted are these: T84, 72 h. A digest of the protocol:
as §1

Series [3] has as its system A549. As to the kind of experiment: Antiproliferative activity against human A549 cells after 3 days by sulforhodamine B assay. The conditions noted are these: A549, 72 h. It is filed as functional, cell-based. Put shortly:
as §1
Background: In SRB staining, fixed cells bind dye roughly in proportion to their protein.

For series [4], the system named is A549. The series can be described thus: Potency index, ratio of 5-fluorouracil IC50 to test compound IC50 for human A549 cells. It is filed as functional.
Series [5] relates to MCF7. The series can be described thus: Potency index, ratio of 5-fluorouracil IC50 to test compound IC50 for human MCF7 cells. It is filed as functional.
For series [6], the system named is T84. As to the kind of experiment: Potency index, ratio of 5-fluorouracil IC50 to test compound IC50 for human T84 cells. It is filed as functional.
For series [7], the system named is PBMC. The series can be described thus: Cytotoxicity against human PBMC assessed as reduction in cell viability at 10 uM by MTT assay relative to control. In kind it is cell-based. A digest of the protocol:
(§2)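 PBMC isolated from healthy donor blood by Histopaque-1077 density gradient centrifugation. Cultured in RPMI-1640 with 20% FBS, penicillin-streptomycin and 2 mM glutamine at 37°C, 5% CO2. Exposed to increasing compound concentrations; viability of non-adherent cultures measured by MTT at 570 and 595 nm and expressed against untreated control cultures.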

The nature of series [8]: Cytotoxicity against human PBMC assessed as cell viability at 1 uM by MTT assay relative to control. It is filed as cell-based. The conditions noted are these: PBMC (peripheral blood mononuclear cells), read-out: Activity. Put shortly: as §2
On the technique in general: Tetrazolium assays rely on reduction of a dye to a coloured formazan, in cell work by metabolically active cells.

Series [9] can be described thus: Cytotoxicity against human PBMC assessed as cell viability at 2.5 uM by MTT assay relative to control. It is filed as cell-based. The conditions noted are these: PBMC (peripheral blood mononuclear cells), read-out: Activity. Put shortly: as §2
Series [10] in a line: Cytotoxicity against human PBMC assessed as cell viability at 5 uM by MTT assay relative to control. It is filed as cell-based. The settings on record: PBMC (peripheral blood mononuclear cells), read-out: Activity. Put shortly: as §2
The test system of series [11] is A549. The series can be described thus: Cell cycle arrest in human A549 cells assessed as accumulation at G2/M phase at IC50 after 24 hrs by propidium iodide staining based flow cytometry (reference value: 8.8%). It is filed as functional. On the technique in general: In flow cytometry, cells or beads pass a laser one at a time.
The test system of series [12] is A549. The series can be described thus: Cell cycle arrest in human A549 cells assessed as accumulation at G0/G1 phase at IC50 after 24 hrs by propidium iodide staining based flow cytometry (reference value: 60.6%). In kind it is functional.
The subject of series [13] is A549. The series can be described thus: Cell cycle arrest in human A549 cells assessed as accumulation at sub-G1 phase at IC50 after 48 hrs by propidium iodide staining based flow cytometry (reference value: 2.6%). It is filed as functional.
Series [14] concerns A549. The series can be described thus: Cell cycle arrest in human A549 cells assessed as reduction in accumulation at G1 phase at IC50 after 48 hrs by propidium iodide staining based flow cytometry. In kind it is functional.
In series [15] the test system is A549. As to the kind of experiment: Cell cycle arrest in human A549 cells assessed as reduction in accumulation at S phase at IC50 after 48 hrs by propidium iodide staining based flow cytometry. In kind it is functional.
In series [16] the test system is A549. As to the kind of experiment: Cell cycle arrest in human A549 cells assessed as reduction in accumulation at G2/M phase at IC50 after 48 hrs by propidium iodide staining based flow cytometry. It is filed as functional.
The subject of series [17] is A549. The series can be described thus: Induction of apoptosis in human A549 cells assessed as viable cells at IC50 after 24 hrs by Annexin-V-FITC/propidium iodide staining based flow cytometry (reference value: 83.6%). It is filed as functional.
The subject of series [18] is A549. The series can be described thus: Induction of apoptosis in human A549 cells assessed as total apoptotic cells at IC50 after 24 hrs by Annexin-V-FITC/propidium iodide staining based flow cytometry (reference value: 13.2%). It is filed as functional.
Series [19] deals with A549. As to the kind of experiment: Induction of apoptosis in human A549 cells assessed as increase in Bax to Bcl2 ratio at 0.5 to 1 times IC50 after 24 hrs Western blot analysis. It is filed as functional, cell-based. A digest of the protocol:
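A-549 seeded at 4 x 10^4 cells/cm², treated 24 h later at 0x, 0.5x or 1x IC50 for 24 h. Lysed in SDS sample buffer, proteins separated on 12% acrylamide gels and transferred to nitrocellulose. Blocked 1 h in 3% milk/1% BSA/0.5% Tween-20 in PBS. Probed overnight with mouse monoclonal anti-Bax or anti-Bcl-2, then HRP anti-mouse IgG.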

Series [20] concerns PBMC. As to the kind of experiment: Cytotoxicity against human PBMC assessed as reduction in cell viability at 0.5 uM by MTT assay relative to control. In kind it is cell-based. A digest of the protocol: (§3)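 PBMC isolated from healthy donor blood by density gradient centrifugation (Histopaque-1077), cultured in RPMI-1640 with 20% FBS, penicillin-streptomycin and 2 mM glutamine at 37°C, 5% CO2. Cells exposed to increasing compound concentrations for 3 days. Viability read by MTT at 570 and 595 nm and expressed versus untreated control cultures.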

The subject of series [21] is PBMC. As to the kind of experiment: Cytotoxicity against human PBMC assessed as reduction in cell viability at 0.5 to 10 uM by MTT assay. It is filed as cell-based. Put shortly: as §3

pIC50: −log10 of the molar value. Active and inactive are the calls of the source. The rule behind the calls is not given here.

The term pIC50 denotes the negative decadic logarithm of the IC50, by convention in mol/L. Low readings indicate a large IC50, high ones a small IC50. On to `COC(=O)c1cc2c(cc1O)[C@@]1(C)CCC[C@](C)(C(=O)OC)[C@@H]1CC2`, for which the negative-log IC50 (pIC50) is 4.66 in the series with MCF7 [1], 4.68 in the series on T84 [2] and 4.76 with A549 [3].
For the compound `COC(=O)[C@@]1(C)CCC[C@]2(C)c3c(O)c(O)cc(C(C)C)c3CC[C@@H]12`, the “Ratio IC50” value with A549 [4], in the series on MCF7 [5] and with T84 [6] was 4 in each case. The pIC50 is 5.55 in the series on MCF7 [1], 6.00 in the series with T84 [2] and 6.22 in the series with A549 [3]. Further, the Activity in the series on PBMC [7] amounted to 21.5%; in the series with A549 [11], 14.5%; in the series with A549 [12], 53.7%; with A549 [13], 70.1%; in the series on A549 [17], 54.2%; in the series with A549 [18], 44%. In addition, in [8], the viability at 1 µM was 86.4%. For the same compound, the viability at 2.5 µM in [9] was 81.3%. Besides, the viability at 5 µM in [10] stood at 87.7%. For the same compound, the outcome with A549 [14], in the series on A549 [15], in the series on A549 [16] and with A549 [19] was Active.
For the compound `O=c1[nH]cc(F)c(=O)[nH]1` [FLUOROURACIL], the pIC50 in the series with MCF7 [1] was 5.11; with T84 [2] it was 5.47; with A549 [3] it was 5.15.
Regarding `COC(=O)[C@@]1(C)CCC[C@]2(C)C3=C(CC[C@@H]12)C(C(C)C)=CC(=O)C3=O`, the figures for the pIC50 in the series with MCF7 [1], in the series on T84 [2] and with A549 [3] were 5.96, 4.94 and 5.17, respectively. Besides, the Activity in the series with PBMC [20] is 25%; with PBMC [7], 43.8%; with PBMC [21], “Toxic”. In series [8], the viability at 1 µM was found to be 69.2%. Besides, the viability at 2.5 µM in series [9] is 64.7%. For the same compound, in series [10], the viability at 5 µM stood at 58.3%.
With `COC(=O)[C@@]1(C)CCC[C@]2(C)c3cc(O)cc(C(C)C)c3CC[C@@H]12`, the figures for the pIC50 in the series with MCF7 [1], in the series with T84 [2] and with A549 [3] were 4.54, 4.52 and 4.73, respectively.
`CC(=O)c1cc2c(cc1O)[C@@]1(C)CCC[C@](C)(CO)[C@@H]1CC2`: the values for the pIC50 in the series with MCF7 [1], with T84 [2] and with A549 [3] were 5.03, 5.11 and 5.32, respectively.
Consider `C=C(C)c1cc(O)cc2c1CC[C@H]1[C@@](C)(C(=O)OC)CCC[C@]21C`, for which the pIC50 was 4.58 in the series on MCF7 [1], 4.51 in the series on T84 [2] and 4.63 in the series with A549 [3].
In the case of `COC(=O)c1cc2c(cc1OC)[C@@]1(C)CCC[C@](C)(C(=O)OC)[C@@H]1CC2`, the pIC50 with MCF7 [1], in the series with T84 [2] and with A549 [3] was under 4.40 in each case.
`COC(=O)c1cc(O)cc2c1CC[C@H]1[C@@](C)(C(=O)OC)CCC[C@]21C`: the pIC50 in the series with MCF7 [1], in the series on T84 [2] and in the series with A549 [3] was under 4.40 throughout.
